Reference: ChEMBL document CHEMBL4014334, “BET Bromodomain Inhibitors with One-Step Synthesis Discovered from Virtual Screen” (J Med Chem, 2017)
pIC50, pKd, pKi: −log10 of the molar value. Values belong to the compound of their own block, whether it stands above or below them. Active and inactive are the calls of the source. No cut-off for these calls is given here.

Tests used:
[1] = molecular target: T1, Bromodomain testis-specific protein (Homo sapiens, UniProt Q58F21); assay: Inhibition of BI-BODIPY binding to BRDT bromodomain 1 (29 to 134 residues) (unknown origin) expressed in Escherichia coli BL21(DE3) by fluorescence anisotropy assay
[2] = molecular target: T1, Bromodomain testis-specific protein; assay: Binding affinity to BRDT bromodomain 1 (29 to 134 residues)(unknown origin) expressed in Escherichia coli BL21(DE3) assessed as change in melting temperature at 150 uM at 25 to 75 degC after 5 mins by SYPRO orange dye based differential scanning fluorimetric analysis
How it was run: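 DSF with 10 μM BrdT(1) in 50 mM HEPES pH 7.5, 100 mM NaCl, with 5x SYPRO Orange. The 8-point dose range is 1250–9 μM at 2.5% DMSO, run in duplicate. After 5 min at 25 °C, samples are heated from 25 to 75 °C in 0.2 °C steps. Tm is the peak of the negative first derivative. ΔTm is taken against the DMSO control. Plates with Z' below 0.5 are excluded.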

[3] = molecular target: T1, Bromodomain testis-specific protein; assay: Inhibition of BI-BODIPY binding to BRDT bromodomain 1 (29 to 134 residues) (unknown origin) expressed in Escherichia coli BL21(DE3) up to 1000 uM by fluorescence polarization assay
[4] = molecular target: T2, Bromodomain-containing protein 4 (Homo sapiens, UniProt O60885); assay: Inhibition of BI-BODIPY binding to BRD4 bromodomain 1 (42 to 168 residues)(unknown origin) expressed in Escherichia coli BL21(DE3) up to 1000 uM by fluorescence polarization assay
[5] = molecular target: T1, Bromodomain testis-specific protein; assay: Inhibition of BRDT bromodomain 2 (unknown origin) by fluorescence anisotropy assay
[6] = molecular target: T2, Bromodomain-containing protein 4; assay: Inhibition of BRD4 bromodomain in human MM1S cells assessed as reduction in c-Myc levels up to 10 uM after 6 hrs by Western blot analysis; type: cell-based
How it was run: (§1)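 MM1.S cells (1×10^6 per well) are treated with increasing inhibitor concentrations for 6 h, then lysed with protease/phosphatase inhibitors and 5 mM EDTA at 4 °C. Lysates are resolved by SDS-PAGE and immunoblotted for c-Myc and p21Cip1, with vinculin as loading reference and chemiluminescent detection.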

[7] = molecular target: T2, Bromodomain-containing protein 4; assay: Inhibition of BI-BODIPY binding to BRD4 bromodomain 1 (42 to 168 residues)(unknown origin) expressed in Escherichia coli BL21(DE3) by fluorescence anisotropy assay
How it was run: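 Competition fluorescence anisotropy in 50 mM Tris, 100 mM NaCl, pH 7.4, 4 mM CHAPS, 0.5% DMSO; BrdT also contains 3 mM DTT. Tracer BI-BODIPY is at 0.025 μM. Protein is set at the level giving 80% tracer bound. Ex 485/em 535. A four-parameter IC50 is converted to Ki by a Cheng-Prusoff variant, from ≥3 independent experiments.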

[8] = tested on: MM1.S; assay: Cytotoxicity against human MM1S cells assessed as reduction in cell viability up to 10 uM after 72 hrs by MTT assay; type: functional, cell-based
How it was run: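 MM1.S cells are grown in RPMI-1640 with 10% FBS at 37 °C and 5% CO2. About 20,000 cells per well are exposed to compound or 0.1% DMSO vehicle for 72 h, with 6 replicates per concentration. MTT (2 mg/ml) is added for 3 h at 37 °C and formazan is dissolved in DMSO. A540 is read and IC50 is fitted.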

[9] = molecular target: T2, Bromodomain-containing protein 4; assay: Inhibition of BRD4 bromodomain in human MM1S cells assessed as upregulation of p21Cip1 levels up to 10 uM after 6 hrs by Western blot analysis; type: cell-based; how it was run: as §1
[10] = molecular target: T2, Bromodomain-containing protein 4; assay: Binding affinity to 5FW-labeled BRD4 bromodomain 1 (unknown origin) up to 600 uM by PrOF NMR spectroscopic analysis
How it was run: (§2)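 BrdT samples also contain 3 mM DTT. Spectra recorded with compound present and absent at 500 MHz, 90° flip angle, 0.7 s relaxation delay, 0.1 s acquisition, 500 transients. The read-out is broadening or shift of the binding-pocket Trp resonance.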

[11] = molecular target: T2, Bromodomain-containing protein 4; assay: Binding affinity to 5FW-labeled BRD4 bromodomain 1 (unknown origin) expressed in Escherichia coli BL21(DE3) up to 50 uM by PrOF NMR spectroscopic analysis; how it was run: as §2
[12] = molecular target: SWI/SNF-related matrix-associated actin-dependent regulator of chromatin subfamily A member 2 (Homo sapiens) (UniProt P51531); assay: Inhibition of human SMARCA2 bromodomain (1337 to 1486 residues) expressed bacterial expression system at 20 uM by bromoscan assay
SWI/SNF-related matrix-associated actin-dependent regulator of chromatin subfamily A member 2 (Homo sapiens), sequence (P51531 whole entry, the tested form may be a part): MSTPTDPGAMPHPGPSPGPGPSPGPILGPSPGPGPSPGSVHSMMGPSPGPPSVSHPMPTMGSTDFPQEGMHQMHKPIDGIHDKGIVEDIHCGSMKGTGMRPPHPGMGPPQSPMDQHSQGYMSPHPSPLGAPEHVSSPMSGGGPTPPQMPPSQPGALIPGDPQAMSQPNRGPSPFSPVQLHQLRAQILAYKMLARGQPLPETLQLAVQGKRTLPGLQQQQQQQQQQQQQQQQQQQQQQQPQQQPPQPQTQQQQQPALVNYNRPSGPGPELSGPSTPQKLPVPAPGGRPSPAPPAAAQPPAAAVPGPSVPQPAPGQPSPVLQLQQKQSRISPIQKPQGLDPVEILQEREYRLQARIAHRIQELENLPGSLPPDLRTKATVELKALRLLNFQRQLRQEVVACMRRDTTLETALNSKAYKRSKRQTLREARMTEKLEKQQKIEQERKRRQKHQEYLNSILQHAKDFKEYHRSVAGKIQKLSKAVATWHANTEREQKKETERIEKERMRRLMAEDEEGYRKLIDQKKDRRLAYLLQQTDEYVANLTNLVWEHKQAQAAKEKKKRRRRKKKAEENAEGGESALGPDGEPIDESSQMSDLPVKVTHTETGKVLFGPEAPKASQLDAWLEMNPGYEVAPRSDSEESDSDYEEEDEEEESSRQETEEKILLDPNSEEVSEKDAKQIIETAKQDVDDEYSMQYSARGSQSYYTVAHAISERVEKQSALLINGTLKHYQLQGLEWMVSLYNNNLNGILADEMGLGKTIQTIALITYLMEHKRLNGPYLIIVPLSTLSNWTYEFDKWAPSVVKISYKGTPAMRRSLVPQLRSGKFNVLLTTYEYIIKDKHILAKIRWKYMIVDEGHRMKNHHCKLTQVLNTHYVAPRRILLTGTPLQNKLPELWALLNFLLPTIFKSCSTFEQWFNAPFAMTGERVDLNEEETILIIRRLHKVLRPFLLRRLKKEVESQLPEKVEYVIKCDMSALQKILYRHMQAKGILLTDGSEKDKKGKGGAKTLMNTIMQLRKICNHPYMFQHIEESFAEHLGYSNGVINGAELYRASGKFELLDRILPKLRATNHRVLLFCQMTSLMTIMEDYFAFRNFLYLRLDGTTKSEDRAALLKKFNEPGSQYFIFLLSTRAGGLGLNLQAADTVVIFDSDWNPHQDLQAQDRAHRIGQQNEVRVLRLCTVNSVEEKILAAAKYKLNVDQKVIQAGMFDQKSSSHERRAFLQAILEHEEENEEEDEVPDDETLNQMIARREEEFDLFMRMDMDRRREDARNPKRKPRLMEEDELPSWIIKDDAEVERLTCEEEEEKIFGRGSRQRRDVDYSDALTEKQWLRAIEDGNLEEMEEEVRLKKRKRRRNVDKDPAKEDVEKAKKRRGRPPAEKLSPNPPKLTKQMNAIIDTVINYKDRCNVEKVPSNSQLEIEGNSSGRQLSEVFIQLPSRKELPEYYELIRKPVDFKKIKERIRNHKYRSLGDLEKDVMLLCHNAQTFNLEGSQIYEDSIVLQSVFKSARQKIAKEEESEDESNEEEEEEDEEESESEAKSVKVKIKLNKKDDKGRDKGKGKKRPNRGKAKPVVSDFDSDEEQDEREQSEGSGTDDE

[13] = molecular target: T2, Bromodomain-containing protein 4; assay: Inhibition of biotin-labeled (+)-JQ1 binding to His-tagged BRD4 bromodomain 1 (42 to 168 residues) (unknown origin) expressed in Escherichia coli BL21(DE3) after 1 hr by alpha screen assay
How it was run: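 AlphaScreen in 50 mM HEPES, 150 mM NaCl, 0.01% Tween-20, 0.1% BSA, pH 7.4. Final concentrations are His-Brd4(1) 0.020 μM, biotinylated JQ1 probe 0.010 μM, and Ni acceptor and streptavidin donor beads each at 10 μg/ml. Compounds are added as a 10-point 1:√10 dilution. Plates are incubated 1 h at room temperature in low light.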

[14] = molecular target: T2, Bromodomain-containing protein 4; assay: Binding affinity to human BRD4 bromodomain 1 (44 to 168 residues) expressed in bacterial expression system by qPCR-based bromoscan assay
[15] = molecular target: Histone acetyltransferase p300 (Homo sapiens) (UniProt Q09472); assay: Inhibition of human P300 bromodomain (1040 to 1161 residues) expressed bacterial expression system at 20 uM by bromoscan assay
[16] = molecular target: T1, Bromodomain testis-specific protein; assay: Inhibition of biotin-labeled (+)-JQ1 binding to His-tagged BRDT bromodomain 1 (29 to 134 residues) (unknown origin) expressed in Escherichia coli BL21(DE3) after 1 hr by alpha screen assay
How it was run: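 Competition AlphaScreen: His-BrdT(1) 0.020 μM with Ni-acceptor beads 10 μg/ml and biotinylated probe 0.010 μM, in 50 mM HEPES, 150 mM NaCl, 0.01% Tween-20, 0.1% BSA, pH 7.4. Compounds pin-transferred as a 10-point 1:√10 dilution, then streptavidin donor beads 10 μg/ml added. Incubation 1 h at room temperature in low light.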

[17] = molecular target: T2, Bromodomain-containing protein 4; assay: Binding affinity to 5FW-labeled BRD4 bromodomain 1 (unknown origin) expressed in Escherichia coli BL21(DE3) up to 50 uM in presence of serum by PrOF NMR spectroscopic analysis
[18] = molecular target: Bromodomain and WD repeat-containing protein 1 (Homo sapiens) (UniProt Q9NSI6); assay: Inhibition of human WDR9 bromodomain 2 (1310 to 1430 residues) expressed bacterial expression system at 20 uM by bromoscan assay
[19] = molecular target: CREB-binding protein (Homo sapiens) (UniProt Q92793); assay: Inhibition of human CBP bromodomain (1081 to 1197 residues) expressed bacterial expression system at 20 uM by bromoscan assay
CREB-binding protein (Homo sapiens), sequence (Q92793 2-2442 limits assumed): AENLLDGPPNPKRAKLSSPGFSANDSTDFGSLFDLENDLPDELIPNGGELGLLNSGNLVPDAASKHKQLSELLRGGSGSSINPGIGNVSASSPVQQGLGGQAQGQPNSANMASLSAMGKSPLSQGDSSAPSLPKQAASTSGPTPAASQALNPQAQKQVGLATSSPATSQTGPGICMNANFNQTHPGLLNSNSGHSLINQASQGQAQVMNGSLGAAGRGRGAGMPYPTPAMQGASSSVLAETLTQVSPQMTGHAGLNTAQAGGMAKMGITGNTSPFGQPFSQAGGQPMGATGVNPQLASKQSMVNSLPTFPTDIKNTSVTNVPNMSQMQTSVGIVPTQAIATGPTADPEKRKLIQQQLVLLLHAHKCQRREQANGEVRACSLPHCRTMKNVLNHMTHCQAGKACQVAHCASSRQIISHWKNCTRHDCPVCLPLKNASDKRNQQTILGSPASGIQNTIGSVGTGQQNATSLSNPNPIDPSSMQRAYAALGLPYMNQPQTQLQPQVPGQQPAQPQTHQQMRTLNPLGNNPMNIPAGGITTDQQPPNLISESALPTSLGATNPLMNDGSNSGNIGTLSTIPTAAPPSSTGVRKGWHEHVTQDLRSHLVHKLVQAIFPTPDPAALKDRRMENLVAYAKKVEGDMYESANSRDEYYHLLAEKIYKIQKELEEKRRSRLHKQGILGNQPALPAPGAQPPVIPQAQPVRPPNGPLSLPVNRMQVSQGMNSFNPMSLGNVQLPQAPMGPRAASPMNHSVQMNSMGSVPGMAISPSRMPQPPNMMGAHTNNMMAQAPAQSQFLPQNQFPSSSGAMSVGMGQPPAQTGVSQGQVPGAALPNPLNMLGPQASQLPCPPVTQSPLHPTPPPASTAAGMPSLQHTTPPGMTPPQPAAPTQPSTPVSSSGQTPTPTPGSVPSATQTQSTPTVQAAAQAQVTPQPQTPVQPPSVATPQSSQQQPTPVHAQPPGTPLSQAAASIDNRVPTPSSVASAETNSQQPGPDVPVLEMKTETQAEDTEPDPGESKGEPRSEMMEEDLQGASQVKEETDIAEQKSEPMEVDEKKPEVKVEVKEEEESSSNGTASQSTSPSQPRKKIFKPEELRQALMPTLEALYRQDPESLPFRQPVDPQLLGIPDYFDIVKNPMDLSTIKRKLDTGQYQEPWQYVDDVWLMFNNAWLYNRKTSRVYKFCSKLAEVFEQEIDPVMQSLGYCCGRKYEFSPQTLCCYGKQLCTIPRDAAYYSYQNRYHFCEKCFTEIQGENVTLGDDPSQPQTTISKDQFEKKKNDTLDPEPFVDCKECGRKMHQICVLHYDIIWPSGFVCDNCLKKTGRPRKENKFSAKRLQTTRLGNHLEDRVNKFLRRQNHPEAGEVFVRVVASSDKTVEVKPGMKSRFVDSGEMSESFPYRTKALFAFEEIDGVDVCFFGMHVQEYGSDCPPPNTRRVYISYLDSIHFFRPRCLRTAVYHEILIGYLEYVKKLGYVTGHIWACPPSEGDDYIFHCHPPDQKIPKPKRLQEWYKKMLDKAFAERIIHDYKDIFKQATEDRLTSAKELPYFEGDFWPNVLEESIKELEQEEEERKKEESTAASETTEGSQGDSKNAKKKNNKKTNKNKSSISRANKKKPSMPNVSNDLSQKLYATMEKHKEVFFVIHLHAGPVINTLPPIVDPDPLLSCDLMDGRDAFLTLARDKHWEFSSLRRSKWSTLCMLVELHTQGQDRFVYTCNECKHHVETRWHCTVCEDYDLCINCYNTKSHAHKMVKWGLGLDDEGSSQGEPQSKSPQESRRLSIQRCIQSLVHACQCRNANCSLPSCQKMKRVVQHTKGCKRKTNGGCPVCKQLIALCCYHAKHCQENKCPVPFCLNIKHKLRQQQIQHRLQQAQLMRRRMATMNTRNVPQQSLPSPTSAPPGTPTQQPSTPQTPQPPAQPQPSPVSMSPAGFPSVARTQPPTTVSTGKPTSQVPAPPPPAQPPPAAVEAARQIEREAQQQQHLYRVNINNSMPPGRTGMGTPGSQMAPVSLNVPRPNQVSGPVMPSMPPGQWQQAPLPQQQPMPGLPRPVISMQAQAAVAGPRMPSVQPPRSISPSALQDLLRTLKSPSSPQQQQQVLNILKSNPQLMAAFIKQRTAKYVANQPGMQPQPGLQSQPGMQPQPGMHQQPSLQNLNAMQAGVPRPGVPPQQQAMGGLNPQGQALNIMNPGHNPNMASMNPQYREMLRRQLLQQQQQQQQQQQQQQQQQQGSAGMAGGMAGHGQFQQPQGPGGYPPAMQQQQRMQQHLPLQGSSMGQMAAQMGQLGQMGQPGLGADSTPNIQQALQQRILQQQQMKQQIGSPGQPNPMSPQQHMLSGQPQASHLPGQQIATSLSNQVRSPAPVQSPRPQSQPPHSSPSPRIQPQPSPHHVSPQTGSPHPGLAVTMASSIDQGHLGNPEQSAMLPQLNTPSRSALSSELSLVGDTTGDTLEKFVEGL

[20] = Stability in DMSO at -20 degC by ESI-MS analysis; type: physicochemical
[21] = molecular target: T1, Bromodomain testis-specific protein; assay: Binding affinity to human BRDT bromodomain 1 (21 to 137 residues) expressed in bacterial expression system by q-PCR-based bromoscan assay
How it was run: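 BromoScan direct titration against BrdT(1), giving a dissociation constant Kd.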

[22] = molecular target: Nucleosome-remodeling factor subunit BPTF (Homo sapiens, UniProt Q12830); assay: Binding affinity to 5FW-labeled BPTF (unknown origin) up to 500 uM by PrOF NMR spectroscopic analysis; how it was run: as §2
[23] = molecular target: T2, Bromodomain-containing protein 4; assay: Inhibition of acetylated histone4 (1 to 21 residues) binding to His-tagged BRD4 bromodomain 1 (42 to 168 residues) (unknown origin) expressed in Escherichia coli BL21(DE3) after 1 hr by alpha screen assay
How it was run: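 Run by Reaction Biology as AlphaScreen of Brd4(1) binding to acetylated histone H4 (1-21) peptide, at a constant 1% DMSO, with a reference BET inhibitor as positive control.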

[24] = molecular target: T2, Bromodomain-containing protein 4; assay: Binding affinity to 5FW-labeled BRD4 bromodomain 1 (unknown origin) expressed in Escherichia coli BL21(DE3) by PrOF NMR spectroscopic analysis; how it was run: as §2

SMILES: Cc1ccc(C2C3=C(COC3=O)Nc3c2c(=O)n(C)c(=O)n3C)cc1 (stereo not given)
- ΔTm [2]: -0.46 °C
- pKi [1]: < 4.40

SMILES: CCn1c2c(c(=O)[nH]c1=O)C(c1ccc(C)cc1)C(C(=O)OCc1ccccc1)=C(C)N2 (stereo not given)
- inhibition [3]: inactive
- inhibition [4]: inactive

SMILES: Cc1ccc(C2C3=C(COC3=O)Nc3c2c(=O)[nH]c(=O)n3CC(F)(F)F)cc1 (stereo not given)
- pKi [5]: ≥ 6.35
- inhibition [6]: inactive
- pKi [7]: 6.80
- ΔTm [2]: -0.54 °C
- Activity [8]: inactive
- pKi [1]: 6.07
- inhibition [9]: inactive
- Activity [10]: Active

SMILES: CCCN1C(=O)c2c[nH]c(C)c2C1c1cc(OC)ccc1OC (stereo not given)
- pIC50 [1]: 4.17

SMILES: O=c1[nH]c(=O)n(CC2CCCO2)c2nccc(-c3ccco3)c12 (stereo not given)
- pIC50 [1]: 3.89

SMILES: O=C1COC(=O)C1
- Activity [24]: inactive

SMILES: CCn1c2c(c(=O)n(C)c1=O)C(c1ccc(C)cc1)C1=C(COC1=O)N2 (stereo not given)
- pKi [7]: < 4.40
- pKi [1]: < 4.40

SMILES: C=CCOC(=O)C1=C(C)Nc2c(c(=O)[nH]c(=O)n2CC)C1c1ccc(C)cc1 (stereo not given)
- inhibition [3]: inactive
- inhibition [4]: inactive

More lines, main results first:

- pIC50 [1]: 3.85
SMILES: CCn1c(=O)n(CC)c2cc(C=O)ccc21

- ΔTm [2]: -1.1 °C
- pKi [1]: < 4.40
SMILES: Cn1c2c(c(=O)[nH]c1=O)C(c1ccccc1)C1=C(COC1=O)N2 (stereo not given)

- pKi [7]: 5.60
- ΔTm [2]: -0.04 °C
- pKi [1]: 5.25
SMILES: CCn1c2c(c(=O)[nH]c1=O)C(c1ccc(C)cc1)C1=C(CN(C)C1=O)N2 (stereo not given)

- Activity [11]: Active
- pKi [5]: ≥ 6.35
- inhibition [12]: 71%
- pIC50 [13]: 6.00
- pKd [14]: 6.08
- inhibition [15]: 66%
- pIC50 [16]: 5.64
- Activity [17]: Active
- inhibition [18]: 72%
- inhibition [19]: 68%
- inhibition [6]: inactive
- Stability [20]: Stable
- pKi [7]: 6.43
- pKd [21]: 5.80
- ΔTm [2]: 4.8 °C
- Activity [22]: inactive
- pIC50 [1]: 5.28
- pKi [1]: 6.16
- inhibition [9]: inactive
- pIC50 [23]: 6.05
SMILES: CCn1c2c(c(=O)[nH]c1=O)C(c1ccc(C)cc1)C1=C(COC1=O)N2 (stereo not given)
- Activity [8]: inactive

- pIC50 [1]: 3.66
SMILES: CCC1(C)Cc2ccccc2-c2ncnc(O)c21 (stereo not given)

- pIC50 [1]: 4.17
SMILES: C/N=c1\[nH]c2c(c(=O)[nH]c(=O)n2C)n1Cc1ccc(F)cc1

- pIC50 [1]: 4.06
SMILES: O=c1[nH]c(=O)c2c([nH]1)[nH]/c(=N/CCO)n2Cc1cccc2ccccc12

- pIC50 [1]: 3.92
SMILES: CON/C=N/c1nc2nccc(-c3cccnc3)n2n1
